The values that follow come from ChEMBL document CHEMBL1127464, “Inhibitors of HIV-1 proteinase containing 2-heterosubstituted 4-amino-3-hydroxy-5-phenylpentanoic acid: synthesis, enzyme inhibition, and antiviral activity” (J Med Chem, 1994).

For assay [1], the target named is Human immunodeficiency virus type 1 protease (Human immunodeficiency virus 1, UniProt Q72874). Briefly: Inhibitory constant against HIV-1 protease. The method in brief: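 HIV-1 proteinase expressed in E. coli JM 105 and purified to homogeneity. Initial rates were taken from the absorbance decrease at 298 nm. IC50 came from a fit of the initial velocities. Ki was derived from IC50 accounting for enzyme, substrate and Km. Mean of two determinations.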

In assay [2] the test system is Human immunodeficiency virus 1. Briefly: Antiviral activity by observing cytopathic effect induced by HIV-1 strain IIIB in de novo infected MT-4 cells. The format is functional, organism-based. Particulars: Human immunodeficiency virus 1, MT4. On the technique in general: Damage to the host cells serves as the signal in cytopathic effect assays.

`CC(C)[C@H](NC(=O)CCCCCN)C(=O)N[C@@H](Cc1ccccc1)[C@@H](O)[C@@H](NCc1ccccc1)C(=O)N[C@H](C(=O)NCc1ccccc1)C(C)C` came in with a Ki in assay [1] of 33 nM. Moreover, in assay [2], the half-maximal inhibitory concentration (IC50) was > 3000 nM.

In assay [1], `CC(C)[C@H](NC(=O)[C@H](NCc1ccccc1)[C@H](O)[C@H](Cc1ccccc1)NC(=O)[C@H](C)NC(=O)OCc1ccccc1)C(=O)NCc1ccccc1` yielded a Ki of 34 nM. In assay [2], the half-inhibitory concentration (IC50) was > 3000 nM. For `CC(C)[C@H](NC(=O)OC(C)(C)C)C(=O)N[C@@H](Cc1ccccc1)[C@@H](O)[C@@H](NCc1ccccc1)C(=O)N[C@H](C(=O)NCc1ccccc1)C(C)C` the same measures were 215 nM and > 3000 nM.

In assay [1], `CC(C)[C@H](NC(=O)OCc1ccccc1)C(=O)N[C@@H](Cc1ccccc1)[C@@H](O)[C@@H](NCc1cccc2ccccc12)C(=O)N[C@H](C(=O)NCc1ccccc1)C(C)C` showed a Ki of 26 nM. Also, in assay [2], the IC50 was > 3000 nM. The corresponding values for `CC(C)C[C@H](NC(=O)[C@H](NCc1ccccc1)[C@H](O)[C@H](Cc1ccccc1)NC(=O)[C@@H](NC(=O)OCc1ccccc1)C(C)C)C(=O)NCc1ccccc1` are 44 nM and > 3000 nM.

`CC(C)[C@H](NC(=O)[C@H](NCc1ccccc1)[C@H](O)[C@H](Cc1ccccc1)NC(=O)[C@H](Cc1c[nH]c2ccccc12)NC(=O)OCc1ccccc1)C(=O)NCc1ccccc1` had a Ki in assay [1] of 200 nM. In addition, the IC50 in assay [2] was > 3000 nM.

On to `CC(C)[C@H](NC(=O)OCc1ccccc1)C(=O)N[C@@H](Cc1ccccc1)[C@@H](O)[C@@H](NCc1ccc(Cl)cc1)C(=O)N[C@H](C(=O)NCc1ccccc1)C(C)C`, for which the Ki in assay [1] amounted to 17 nM. Moreover, in assay [2], the IC50 came out at 400 nM. The corresponding values for `CC(C)[C@H](NC(=O)OCc1ccccc1)C(=O)N[C@@H](Cc1ccccc1)[C@@H](O)[C@@H](NCc1ccc(Cl)cc1)C(=O)N[C@H](C(=O)NCc1nc2ccccc2[nH]1)C(C)C` are 6.1 nM and 120 nM. For `CC(C)[C@H](NC(=O)OCc1ccccc1)C(=O)N[C@@H](Cc1ccccc1)[C@@H](O)[C@@H](NCc1ccccc1)C(=O)N[C@H](C(=O)NC(C)(C)C)C(C)C` the same measures were 72 nM and > 3000 nM. The corresponding values for `CC(C)[C@H](NC(=O)OCc1ccccc1)C(=O)N[C@@H](Cc1ccccc1)[C@@H](O)[C@@H](NCc1ccccc1)C(=O)N[C@H](C(=O)NCc1ccccn1)C(C)C` are 12 nM and 1140 nM.

`CC(C)[C@H](NC(=O)OCc1ccccc1)C(=O)N[C@@H](Cc1ccccc1)[C@@H](O)[C@@H](NCc1ccccc1)C(=O)N[C@H](C(=O)NCc1nc2ccccc2[nH]1)C(C)C` displayed a Ki in assay [1] of 13 nM. The molecule further returned an IC50 in assay [2] of 140 nM. The corresponding values for `CCCCN[C@@H](C(=O)N[C@H](C(=O)NCc1ccccc1)C(C)C)[C@H](O)[C@H](Cc1ccccc1)NC(=O)[C@@H](NC(=O)OCc1ccccc1)C(C)C` are 23 nM and > 3000 nM.

The molecule `CC(C)[C@H](NC(=O)OCc1ccccc1)C(=O)N[C@@H](Cc1ccccc1)[C@@H](O)[C@@H](NCCc1c[nH]c2ccccc12)C(=O)N[C@H](C(=O)NCc1ccccc1)C(C)C` came in with a Ki in assay [1] of 61 nM. The IC50 in assay [2] is > 3000 nM. In assay [1], `CC(C)[C@H](NC(=O)OCc1ccccc1)C(=O)N[C@@H](Cc1ccccc1)[C@@H](O)[C@@H](NCc1ccccc1)C(=O)N[C@@H](CC(N)=O)C(=O)NCc1ccccc1` registered a Ki of 42 nM. In assay [2], the concentration for half-maximal inhibition (IC50) was > 3000 nM. The molecule `CC(C)[C@H](NC(=O)OCc1ccccc1)C(=O)N[C@@H](Cc1ccccc1)[C@@H](O)[C@@H](NCCc1ccccc1)C(=O)N[C@H](C(=O)NCc1ccccc1)C(C)C` gave a Ki in assay [1] of 34 nM. For the same molecule, in assay [2], the half-maximal inhibitory concentration (IC50) was > 3000 nM.

Turning to `CC(C)[C@H](NC(=O)[C@H](NCc1ccccc1)[C@H](O)[C@H](Cc1ccccc1)NC(=O)[C@@H](NC(=O)OCc1ccccc1)c1ccccc1)C(=O)NCc1ccccc1`, in assay [1], the Ki worked out at 51 nM. Moreover, the IC50 in assay [2] is > 3000 nM. For `CC(C)[C@H](NC(=O)OCc1ccccc1)C(=O)N[C@@H](Cc1ccccc1)[C@@H](O)[C@@H](NC1CCCCC1)C(=O)N[C@H](C(=O)NCc1ccccc1)C(C)C` the same measures were 33.5 nM and 940 nM. Molecule `CC(C)[C@H](NC(=O)OCc1ccccc1)C(=O)N[C@@H](Cc1ccccc1)[C@@H](O)[C@@H](NCc1ccccc1)C(=O)N[C@H](C(=O)NCCc1c[nH]c2ccccc12)C(C)C` had an inhibition constant Ki in assay [1] of 10.6 nM. For the same molecule, the IC50 in assay [2] is > 3000 nM. The corresponding values for `CC(C)[C@H](NC(=O)OCc1ccccc1)C(=O)N[C@@H](Cc1ccccc1)[C@@H](O)[C@@H](Nc1ccc(-c2ccccc2)cc1)C(=O)N[C@H](C(=O)NCc1ccccc1)C(C)C` are 59 nM and > 3000 nM. Molecule `CC(C)[C@H](NC(=O)c1ccc2ccccc2n1)C(=O)N[C@@H](Cc1ccccc1)[C@@H](O)[C@@H](NCc1ccccc1)C(=O)N[C@H](C(=O)NCc1ccccc1)C(C)C` showed a Ki in assay [1] of 10.2 nM. This molecule also registered a 50% inhibitory concentration (IC50) in assay [2] of 1610 nM. For `CC(C)[C@H](NC(=O)OCc1ccccn1)C(=O)N[C@@H](Cc1ccccc1)[C@@H](O)[C@@H](NCc1ccccc1)C(=O)N[C@H](C(=O)NCc1ccccc1)C(C)C` the same measures were 8.6 nM and 350 nM. The corresponding values for `CC[C@H](C)[C@H](NC(=O)[C@H](NCc1ccccc1)[C@H](O)[C@H](Cc1ccccc1)NC(=O)[C@@H](NC(=O)OCc1ccccc1)C(C)C)C(=O)NCc1ccccc1` are > 3000 nM and > 3000 nM. The corresponding values for `CC[C@@H](C)[C@H](NC(=O)OCc1ccccc1)C(=O)N[C@@H](Cc1ccccc1)[C@@H](O)[C@@H](NCc1ccccc1)C(=O)N[C@H](C(=O)NCc1ccccc1)C(C)C` are 8.3 nM and > 3000 nM. As to `CCOC(=O)[C@@H](NC(=O)[C@H](NCc1ccccc1)[C@H](O)[C@H](Cc1ccccc1)NC(=O)[C@@H](NC(=O)OCc1ccccc1)C(C)C)C(C)C`, the inhibition constant (Ki) in assay [1] stood at 1200 nM. Moreover, in assay [2], the IC50 was > 3000 nM.

Turning to `CC(C)[C@H](NC(=O)[C@H](NCc1ccccc1)[C@H](O)[C@H](Cc1ccccc1)NC(=O)[C@H](Cc1cnc[nH]1)NC(=O)OCc1ccccc1)C(=O)NCc1ccccc1`, the Ki in assay [1] was determined as 29 nM. For the same molecule, in assay [2], the IC50 was > 3000 nM. With `CC(C)[C@H](NC(=O)[C@H](NCc1ccccc1)[C@H](O)[C@H](Cc1ccccc1)NC(=O)[C@@H](NC(=O)N(C)Cc1nc2ccccc2[nH]1)C(C)C)C(=O)NCc1ccccc1`, in assay [1], the affinity, expressed as Ki, was 10.2 nM. The same molecule gave a 50% inhibitory concentration (IC50) in assay [2] of 270 nM. The corresponding values for `CC(C)[C@H](NC(=O)OCc1ccccc1)C(=O)N[C@@H](Cc1ccccc1)[C@@H](O)[C@@H](NCCc1ccccn1)C(=O)N[C@H](C(=O)NCc1ccccc1)C(C)C` are 200 nM and > 3000 nM. For `CC(C)[C@H](NC(=O)[C@H](NCc1ccccc1)[C@H](O)[C@H](Cc1ccccc1)NC(=O)[C@H](CO)NC(=O)OCc1ccccc1)C(=O)NCc1ccccc1` the same measures were 153 nM and 2500 nM. Turning to `CC(C)[C@H](NC(=O)CCc1nc2ccccc2[nH]1)C(=O)N[C@@H](Cc1ccccc1)[C@@H](O)[C@@H](NCc1ccccc1)C(=O)N[C@H](C(=O)NCc1ccccc1)C(C)C`, in assay [1], the Ki is 9.9 nM. Moreover, the IC50 in assay [2] turned out to be 180 nM. For `CC(C)[C@H](NC(=O)[C@H](NCc1ccccc1)[C@H](O)[C@H](Cc1ccccc1)NC(=O)[C@H](CCC(N)=O)NC(=O)OCc1ccccc1)C(=O)NCc1ccccc1` the same measures were 45 nM and 2000 nM. The corresponding values for `CC(C)[C@H](NC(=O)OCc1ccccc1)C(=O)N[C@@H](Cc1ccccc1)[C@@H](O)[C@@H](NCc1ccc(Br)cc1)C(=O)N[C@H](C(=O)NCc1ccccc1)C(C)C` are 23 nM and 350 nM. For `CC(C)C[C@H](NC(=O)OCc1ccccc1)C(=O)N[C@@H](Cc1ccccc1)[C@@H](O)[C@@H](NCc1ccccc1)C(=O)N[C@H](C(=O)NCc1ccccc1)C(C)C` the same measures were 65 nM and > 3000 nM.

In assay [1], `CC(C)[C@H](NC(=O)[C@H](NCc1ccccc1)[C@H](O)[C@H](Cc1ccccc1)NC(=O)[C@H](CC(N)=O)NC(=O)OCc1ccccc1)C(=O)NCc1ccccc1` displayed a Ki of 10.4 nM. In addition, in assay [2], the IC50 worked out at 1010 nM. `CC(C)[C@H](NC(=O)OCc1ccccc1)C(=O)N[C@@H](Cc1ccccc1)[C@@H](O)[C@@H](Nc1ccccc1)C(=O)N[C@H](C(=O)NCc1ccccc1)C(C)C` displayed an inhibitory constant (Ki) in assay [1] of 6.9 nM. This molecule also registered an IC50 in assay [2] of 1340 nM. For `CC(C)[C@H](NC(=O)OCc1ccccc1)C(=O)N[C@@H](Cc1ccccc1)[C@@H](O)[C@@H](NCc1ccccc1)C(=O)N[C@H](C(=O)OCc1nc2ccccc2[nH]1)C(C)C` the same measures were 29 nM and > 3000 nM. The corresponding values for `CC[C@H](NC(=O)OCc1ccccc1)C(=O)N[C@@H](Cc1ccccc1)[C@@H](O)[C@@H](NCc1ccccc1)C(=O)N[C@H](C(=O)NCc1ccccc1)C(C)C` are 17.1 nM and 2000 nM. The corresponding values for `CC(C)[C@H](NC(=O)OCc1ccccc1)C(=O)N[C@@H](Cc1ccccc1)[C@@H](O)[C@@H](SCc1ccccc1)C(=O)N[C@H](C(=O)NCc1ccccc1)C(C)C` are 10 nM and 330 nM. As for `CC(C)[C@H](NC(=O)OCc1ccccc1)C(=O)N[C@@H](Cc1ccccc1)[C@@H](O)[C@@H](NCc1ccccc1)C(=O)N[C@@H](C(=O)NCc1ccccc1)C(C)(C)C.CC(C)[C@H](NC(=O)OCc1ccccc1)C(=O)N[C@@H](Cc1ccccc1)[C@@H](O)[C@@H](NCc1ccccc1)C(=O)N[C@H](C(=O)NCc1ccccc1)C(C)(C)C` (stereo in doubt; 32(5:1)), in assay [1], affinity was put at a Ki of 20 nM.

For orientation: Ki means the dissociation constant of the complex between target and ligand, obtained from inhibition or displacement. High values mean a looser hold on the target, low ones a stronger hold on the target. By IC50 is commonly meant the concentration at which inhibition is half-maximal.
